Measured values taken from paper PMC10993246 (ACS Omega, 2024).
Residues, ends and D or L forms follow the SMILES beside them.

Assays:
L929 cells = test: Cell proliferation / cytotoxicity MTT assay; assay type: cell-based; details: 48 h; for toxicity toward the cells: L929 cells, 10, 25, 50 and 100 μM, IC50 values could not be calculated
Method in brief: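 L929 cells were seeded at 0.5 × 10^4 cells per well and held 24 h in complete medium. Fluorescein-labelled and unlabelled test peptides were then added at 10, 25, 50 and 100 μM for 48 h. MTT was applied for 4 h at 37 °C in the dark, formazan was dissolved in DMSO, and A570 was read. % viability = treated/untreated absorbance; mean ± SD; two-way ANOVA.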

[1] = test system: mouse fibroblast 3T3 cells; details: cell fixation conditions, ref 36 (Rhee et al.); cited from earlier work
[2] = ref 43 (Futaki et al.); cited from earlier work
3T3 cells = test: Membrane penetrability, fixed cells, fluorescence and confocal microscopy; assay type: cell-based, mouse; details: fixed 3T3 cells, 50 μM in PBS, 6 h, 4 °C, confocal microscopy

Row | Compound | toxicity toward the cells (L929 cells) | cellular viability at 25 and 50 μM compared to 10 μM (L929 cells; L929 cells) | localization of CPPs [2] | other results
1 | CC(C)C[C@H](NC(=O)[C@H](CO)NC(=O)CNC(=O)[C@@H](N)C(C)C)C(=O)N[C@@H](CCCNC(=N)N)C(=O)O [VGSLR] (H-VGSLR-OH) | did not show any significant toxicity | increased progressively | – | –
2 | CSIPPEVKFNPFVYLI [C105Y] | – | – | – | localization of the fluorescent-tagged peptide [1]: enriched fluorescence signal in the nucleus in addition to being present in the cytoplasm
3 | GRRRRRRRRRPPQ [R9-TAT] | – | – | in both the cytoplasm and nucleus | –
4 | FITC-VGSLR | does not show any toxicity | increased progressively | – | subcellular localization (3T3 cells): localization of the peptide at the nucleus was more than that in the cytoplasm; cell proliferation compared to the untreated cells (L929 cells; L929 cells, 50 μM, absorbance 570 nm, p < 0.0001): higher proliferation; cell viability at 100 μM (L929 cells; L929 cells, 100 μM): reduced viability
5 | Tat-(48–60): CPP reported by Futaki et al. (GRKKRRQRRRAHQ; UniProt P04608 48-60, looked up, fragment) | – | – | in both the cytoplasm and nucleus | –
